# In publication PMC3008344 (Molecular nutrition & food research, 2009):
# Assays:
# [1] = test system: BALB/c 66cl-4-GFP mouse mammary cancer cells; conditions: formulated in liposomes, oral gavage, BALB/c 66cl-4-GFP cells; cited from earlier work
# [2] = test system: MDA-MB-231-GFP human breast cancer cells; assay: Colony formation assay; type: cell-based; conditions: for IC50: Homo sapiens, 240 h, read-out: IC50 for inhibition of colony formation; for Effect on colony formation: MDA-MB-231-GFP cells, 10 days, 10–40 μM range tested
# In short: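 MDA-MB-231-GFP cells were seeded at 1000 per 100 mm plate in 2% FBS medium and grown 3 days to form small colonies. They were then treated 10 days with test compound at 10–40 μM (positive control 5–15 μM) or DMSO/ethanol (1:4) vehicle. Colonies were methanol-fixed, stained with 0.1% methylene blue and counted by image analysis. Survival (%) = colonies treated/control × 100. IC50 came from survival curves; mean ± SD, ≥2 experiments.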
# Survivin = assay: Western blot of Survivin protein expression; type: cell-based, human; conditions: MDA-MB-231-GFP cells; for Survivin protein expression: 5 days
# In short: (§1)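 Whole-cell extracts came from the same 5-day-treated MDA-MB-231-GFP samples (2% FBS) used for annexin V analysis. Blots were incubated overnight at 4°C with primary antibody in 0.1% BSA/TBST against PARP (cleavage), Survivin, DR5 or GAPDH. After TBST washes they were probed with HRP-conjugated secondary antibody.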
# [3] = test system: MDA-MB-231-GFP human breast cancer cells; assay: Visible lung metastases counted at sacrifice; type: in vivo, Nu/Nu female BALB/c mice; conditions: 500 mg/kg diet each, control 70%
# PARP = assay: Western blot of PARP cleavage; type: cell-based, human; conditions: MDA-MB-231-GFP cells; for PARP cleavage: 5 days
# In short: as §1
# [4] = test system: MDA-MB-231-GFP human breast cancer cells; assay: Annexin V-PE apoptosis assay; type: cell-based; conditions: MDA-MB-231-GFP cells; for Induction of apoptosis (annexin V-PE positive cells): 5 day treatments
# DR5 = assay: Western blot of DR5 protein expression; type: cell-based, human; conditions: MDA-MB-231-GFP cells; for DR5 protein expression: 5 days
# [5] = test system: MDA-MB-231-GFP tumor tissue; assay: Tumor immunohistochemistry: Ki-67 proliferation; type: in vivo, Nu/Nu female BALB/c mice; conditions: tumor tissue from 5 mice/group, 500 mg/kg diet
# In short: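 Female Nu/Nu BALB/c mice (6 weeks) received 2 × 10^6 MDA-MB-231-GFP cells s.c. (inguinal) in 50% matrigel. At ~25 mm3 they were randomised (10/group) to tocopherol-stripped AIN-76A diet with 33 IU all-rac-α-tocopherol acetate/kg, ± test form at 500 mg/kg, for 24 days. Formalin-fixed tumours were cut into 5 μm sections and stained for Ki-67. Positive cells were counted in 5 fields (400×) per tumour, 5 mice/group; Mann-Whitney test.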
# [6] = test system: MDA-MB-231-GFP tumor tissue; assay: Tumor immunohistochemistry: TUNEL apoptosis; type: in vivo, Nu/Nu female BALB/c mice; conditions: tumor tissue from 5 mice/group, 500 mg/kg diet
# In short: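 Xenografts came from female Nu/Nu BALB/c mice carrying s.c. MDA-MB-231-GFP tumours in matrigel. From ~25 mm3, mice were fed for 24 days a tocopherol-stripped AIN-76A basal diet (33 IU all-rac-α-tocopherol acetate/kg) with or without 500 mg/kg test vitamin E form. TUNEL (ApopTag) staining was done on deparaffinised 5 μm sections of formalin-fixed tumours. Brown nuclei were scored in 15 fields (400×) per tumour, 5 mice/group; Mann-Whitney test.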
# [7] = test system: human MDA-MB-231 breast cancer cells; conditions: supplemented in the diet, MDA-MB-231 cells; cited from earlier work
Structure (SMILES),Tumor growth in syngeneic mouse model [1],IC50 [2],Survivin protein expression (Survivin),Incidence of visible lung metastases [3],PARP cleavage (PARP),Induction of apoptosis (annexin V-PE positive cells) [4],DR5 protein expression (DR5),Decrease of Ki-67 positive cells in tumor in comparison to control group [5],Increase of TUNEL positive cells in tumor in comparison to control group [6],Tumor burden in xenograft model [7],Effect on colony formation [2],Effect of αT co-treatment on γT- and α-TEA-induced downregulation of Survivin (Survivin),Effect of αT co-treatment on γT- and α-TEA-induced cleavage of PARP (PARP),"Block of α-TEA-induced apoptosis by αT ([4]; 10 μM αT plus 10 μM α-TEA, 5 days)","Block of γT-induced apoptosis by αT ([4]; 10 μM αT plus 40 μM γT, 5 days)",Effect of αT co-treatment on γT- and α-TEA-induced upregulation of DR5 (DR5)
"Cc1c(C)c2c(c(C)c1OCC(=O)O)CC[C@@](C)(CCC[C@H](C)CCC[C@H](C)CCCC(C)C)O2 [α-TEA, RRR-α-tocopherol ether-linked acetic acid analog]",suppressed tumor growth,4.8 µM,downregulation of anti-apoptotic Survivin,30%,PARP cleavage,induced dose-dependent apoptosis,upregulation of pro-apoptotic death receptor DR5,39%,2.1 fold,,,,,,,
"Cc1c(C)c2c(c(C)c1O)CCC(C)(CCCC(C)CCCC(C)CCCC(C)C)O2 (racemic) [all-rac-αT, all-racemic-α-tocopherol]",suppressed tumor growth,,did not downregulate Survivin,30%,did not cause cleavage of PARP,,induced an increase in DR5 protein expression,23%,2.1 fold,reduced tumor burden,no inhibitory effect,,,,,
"Cc1c(C)c2c(c(C)c1O)CC[C@@](C)(CCC[C@H](C)CCC[C@H](C)CCCC(C)C)O2 [αT, RRR-α-tocopherol]",,,did not downregulate Survivin,60%,did not cause cleavage of PARP,,induced an increase in DR5 protein expression,but not αT or αT + γT groups,but not in the αT or αT + γT groups,,no inhibitory effect,blocked,blocked,70%,60%,blocked
"Cc1c(O)cc2c(c1C)O[C@](C)(CCC[C@H](C)CCC[C@H](C)CCCC(C)C)CC2 [γT, RRR-γ-tocopherol]",suppressed tumor growth,11.8 µM,downregulation of anti-apoptotic Survivin,30%,PARP cleavage,induced dose-dependent apoptosis,upregulation of pro-apoptotic death receptor DR5,no significant difference,1.9 fold,,,,,,,
